Activity calls are given as the source filed them. The rule behind the calls is not given here.
Tests used:
[1] = system: MCF7; experiment: Antiproliferative activity against human MCF7 cells assessed as reduction in cell growth after 72 hrs by MTT assay; assay type: functional, cell-based; conditions: MCF7, 72 h
Procedure, shortened: (§1)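 Human HepG2, MCF-7, HCT-116 and K562 tumour cells plus normal L-02 hepatocytes and PBMCs were exposed to compounds for 72 h and growth was read by MTT. 5-Fu served as positive control. IC50 is the concentration inhibiting 50% of cell growth, given as mean ± standard deviation of three independent experiments.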

[2] = system: HCT-116; experiment: Antiproliferative activity against human HCT116 cells assessed as reduction in cell growth after 72 hrs by MTT assay; assay type: functional, cell-based; conditions: HCT-116, 72 h; procedure, shortened: as §1
[3] = system: L02; experiment: Antiproliferative activity against human L02 cells assessed as reduction in cell growth after 72 hrs by MTT assay; assay type: functional, cell-based; conditions: L02, 72 h; procedure, shortened: as §1
[4] = system: PBMC; experiment: Cytotoxicity against human PBMC assessed as reduction in cell growth after 72 hrs by MTT assay; assay type: cell-based; procedure, shortened: as §1
[5] = Drug metabolism assessed as nitric oxide release after 210 mins; assay type: physicochemical; conditions: 3.5 h
Procedure, shortened: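 NO released from the NO-donating derivatives was measured over time up to 210 min by Griess assay.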

[6] = system: K562; experiment: Induction of cell cycle arrest in human K562 cells assessed as accumulation at G1 phase at 0.55 uM after 72 hrs by propidium iodide staining based flow cytometry (reference value: 56.13%); assay type: functional
Procedure, shortened: (§2)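 For cell cycle, K562 cells were treated 72 h at 0, 0.55, 1.10 or 2.20 μM, with a solvent control. Cells were stained with PI and G1, S and G2/M fractions determined by flow cytometry.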

[7] = system: K562; experiment: Induction of cell cycle arrest in human K562 cells assessed as accumulation at S phase at 0.55 uM after 72 hrs by propidium iodide staining based flow cytometry (reference value: 35.68%); assay type: functional; procedure, shortened: as §2
[8] = system: K562; experiment: Induction of cell cycle arrest in human K562 cells assessed as accumulation at G2/M phase at 1.10 uM after 72 hrs by propidium iodide staining based flow cytometry (reference value: 8.19%); assay type: functional; procedure, shortened: as §2
[9] = system: K562; experiment: Induction of cell cycle arrest in human K562 cells assessed as accumulation at S phase at 1.10 uM after 72 hrs by propidium iodide staining based flow cytometry (reference value: 35.68%); assay type: functional; procedure, shortened: as §2
[10] = system: K562; experiment: Induction of cell cycle arrest in human K562 cells assessed as accumulation at G1 phase at 2.20 uM after 72 hrs by propidium iodide staining based flow cytometry (reference value: 56.13%); assay type: functional; procedure, shortened: as §2
[11] = system: K562; experiment: Induction of cell cycle arrest in human K562 cells assessed as accumulation at G2/M phase at 2.20 uM after 72 hrs by propidium iodide staining based flow cytometry (reference value: 8.19%); assay type: functional; procedure, shortened: as §2
[12] = system: K562; experiment: Induction of cell cycle arrest in human K562 cells assessed as accumulation at S phase at 2.20 uM after 72 hrs by propidium iodide staining based flow cytometry (reference value: 35.68%); assay type: functional; procedure, shortened: as §2
[13] = system: K562; experiment: Induction of cell cycle arrest in human K562 cells assessed as accumulation at S phase after 72 hrs by propidium iodide staining based flow cytometry; assay type: functional; procedure, shortened: as §2
[14] = system: K562; experiment: Induction of morphological changes in human K562 cells assessed as chromatin aggregation at 0.55 to 2.20 uM after 48 hrs by Hoechst 33258 staining based fluorescence microscopic analysis; assay type: functional, cell-based
Procedure, shortened: (§3)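 After 48 h exposure at 0, 0.55, 1.10 or 2.20 μM, K562 cells were stained with Hoechst 33258. Nuclear morphology, including chromatin aggregation and nuclear rupture, was examined by fluorescence microscopy.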

[15] = system: K562; experiment: Induction of morphological changes in human K562 cells assessed as nuclear rupture at 0.55 to 2.20 uM after 48 hrs by Hoechst 33258 staining based fluorescence microscopic analysis; assay type: functional, cell-based; procedure, shortened: as §3
[16] = system: K562; experiment: Induction of apoptosis in human K562 cells assessed as viable cells at 0.55 uM after 48 hrs by annexin V-FITC/propidium iodide staining based flow cytometry (reference value: 96.26%); assay type: functional; conditions: K562, 48 h, read-out: Activity
[17] = system: K562; experiment: Induction of apoptosis in human K562 cells assessed as early apoptotic cells at 0.55 uM after 48 hrs by annexin V-FITC/propidium iodide staining based flow cytometry (reference value: 2.23%); assay type: functional
[18] = system: K562; experiment: Induction of apoptosis in human K562 cells assessed as late apoptotic cells at 0.55 uM after 48 hrs by annexin V-FITC/propidium iodide staining based flow cytometry (reference value: 0.73%); assay type: functional
[19] = system: K562; experiment: Induction of apoptosis in human K562 cells assessed as viable cells at 1.10 uM after 48 hrs by annexin V-FITC/propidium iodide staining based flow cytometry (reference value: 96.26%); assay type: functional; conditions: K562, 48 h, read-out: Activity
[20] = system: K562; experiment: Induction of apoptosis in human K562 cells assessed as early apoptotic cells at 1.10 uM after 48 hrs by annexin V-FITC/propidium iodide staining based flow cytometry (reference value: 2.23%); assay type: functional
[21] = system: K562; experiment: Induction of apoptosis in human K562 cells assessed as late apoptotic cells at 1.10 uM after 48 hrs by annexin V-FITC/propidium iodide staining based flow cytometry (reference value: 0.73%); assay type: functional
[22] = system: K562; experiment: Induction of apoptosis in human K562 cells assessed as necrotic cells at 1.10 uM after 48 hrs by annexin V-FITC/propidium iodide staining based flow cytometry (reference value: 0.78%); assay type: functional
[23] = system: K562; experiment: Induction of apoptosis in human K562 cells assessed as early apoptotic cells at 2.20 uM after 48 hrs by annexin V-FITC/propidium iodide staining based flow cytometry (reference value: 2.23%); assay type: functional
[24] = system: K562; experiment: Induction of apoptosis in human K562 cells assessed as late apoptotic cells at 2.20 uM after 48 hrs by annexin V-FITC/propidium iodide staining based flow cytometry (reference value: 0.73%); assay type: functional
[25] = system: K562; experiment: Induction of apoptosis in human K562 cells by annexin V-FITC/propidium iodide staining based flow cytometry; assay type: functional, cell-based
[26] = system: K562; experiment: Induction of mitochondrial membrane potential loss in human K562 cells assessed as cell population with mitochondrial membrane potential collapse at 0.55 uM after 48 hrs by JC1 staining-based flow cytometry analysis (reference value: 7.04%); assay type: functional
[27] = system: K562; experiment: Induction of mitochondrial membrane potential loss in human K562 cells assessed as cell population with mitochondrial membrane potential collapse at 1.10 uM after 48 hrs by JC1 staining-based flow cytometry analysis (reference value: 7.04%); assay type: functional
[28] = system: K562; experiment: Induction of mitochondrial membrane potential loss in human K562 cells assessed as cell population with intact mitochondrial membrane potential at 2.20 uM after 48 hrs by JC1 staining-based flow cytometry analysis (reference value: 92.94%); assay type: functional
[29] = system: K562; experiment: Induction of mitochondrial membrane potential loss in human K562 cells assessed as cell population with mitochondrial membrane potential collapse at 2.20 uM after 48 hrs by JC1 staining-based flow cytometry analysis (reference value: 7.04%); assay type: functional
[30] = system: K562; experiment: Induction of apoptosis in human K562 cells assessed as increase in Bad protein expression after 24 hrs by chemiluminescence based protein array analysis; assay type: functional, cell-based
Procedure, shortened: (§4)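 K562 cells were treated for 24 h, then proteins were extracted and run on a human apoptosis protein array. Chemiluminescent signals were detected with a digital imaging system.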

[31] = system: K562; experiment: Induction of apoptosis in human K562 cells assessed as reduction in survivin level after 24 hrs by chemiluminescence based protein array analysis; assay type: functional, cell-based; procedure, shortened: as §4
[32] = system: K562; experiment: Induction of apoptosis in human K562 cells assessed as reduction in catalase protein expression after 24 hrs by chemiluminescence based protein array analysis; assay type: functional, cell-based; procedure, shortened: as §4

SMILES: CN1Cc2c(ccc3c2OCO3)[C@H]2[C@@H](OC(=O)CCCC(=O)OCC#CCOc3no[n+]([O-])c3S(=O)(=O)c3ccccc3)Cc3cc4c(cc3[C@H]21)OCO4
- IC50 [1]: 6.9 µM
- IC50 [2]: 4.36 µM
- IC50 [3]: 6.04 µM
- IC50 [4]: > 40 µM
- Drug metabolism [5]: 30 µM
- Activity [6]: 47.82%
- Activity [7]: 41.89%
- Activity [8]: 6.69%
- Activity [9]: 52.04%
- Activity [10]: 32.41%
- Activity [11]: 7.87%
- Activity [12]: 59.72%
- Activity [13]: Dose-dependent effect
- Activity [14]: Active
- Activity [15]: Active
- viability at 0.55 µM [16]: 88.3%
- Activity [17]: 6.49%
- Activity [18]: 3.47%
- viability at 1.1 µM [19]: 80.5%
- Activity [20]: 16.46%
- Activity [21]: 2.39%
- Activity [22]: 0.66%
- Activity [23]: 24.84%
- Activity [24]: 28.97%
- Activity [25]: Dose-dependent effect
- Activity [26]: 19.29%
- Activity [27]: 28.66%
- Activity [28]: 48.85%
- Activity [29]: 51.15%
- Activity [30]: Active
- Activity [31]: Active
- Activity [32]: Active

Source: ChEMBL document CHEMBL4610039, “Design, synthesis and apoptosis-related antiproliferative activities of chelidonine derivatives” (Bioorg Med Chem Lett, 2020)
